Bioassay records from PubChem BioAssay.
Hits are enriched below; roughly 7.6% of the tested compounds scored in any of these assays.
HEK293 NFkB inh = inhibitors of the PMA/ionomycin-induced NF-kB reporter in HEK293 cells | HEK-293 NF-kB luciferase reporter, luminescence | inhibition, % at 3 µM | actives 0.21% (n = 62,000) | AID 465;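 active means inhibition above the mean of all tested compounds plus 3 SD, cut at about 40% in these data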;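 further: 0% = stimulated DMSO wells and 100% = 10 µM reference inhibitor 5653914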
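System – HEK-293 cells with stable firefly luciferase reporter driven by four HIV NF-kB elements · Doses – one dose, 3 µM · Schedule – 1 h compound pre-incubation, 16 h PMA/ionomycin at 37 °C · Technique – luminescence from luciferase substrate reagent · Measure – percent inhibition normalized per plate to DMSO and reference-inhibitor controls · Replicates – tested once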
D1 allo mod = allosterically modulates the human D1 dopamine receptor; P21728; AID 641; actives 5.9% (n = 58,000); B-score at 10 µM; HEK293 D1, CRE-luciferase, dopamine EC30 potentiation; actives deviate in either direction;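 active means luminescence count or its row- and column-corrected plate score outside the 99.7% band of the plate's sample wells, on either side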
DAT uptake mod = human DAT dopamine uptake with cocaine, either direction | LLC-PK1 hDAT cells, [14C]-dopamine uptake with cocaine IC80; actives deviate in either direction | Q01959 | B-score at 10 µM | actives 1.3% (n = 110,000);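 active means Z score or B-score, a plate-position-corrected score, falls beyond the plate's 99.7% confidence bounds, in either direction; inactive means both scores lie inside the 99.7% bounds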;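 further: scored against the spread of the other compound wells on the same plate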
Target sequence (Q01959 whole entry, looked up): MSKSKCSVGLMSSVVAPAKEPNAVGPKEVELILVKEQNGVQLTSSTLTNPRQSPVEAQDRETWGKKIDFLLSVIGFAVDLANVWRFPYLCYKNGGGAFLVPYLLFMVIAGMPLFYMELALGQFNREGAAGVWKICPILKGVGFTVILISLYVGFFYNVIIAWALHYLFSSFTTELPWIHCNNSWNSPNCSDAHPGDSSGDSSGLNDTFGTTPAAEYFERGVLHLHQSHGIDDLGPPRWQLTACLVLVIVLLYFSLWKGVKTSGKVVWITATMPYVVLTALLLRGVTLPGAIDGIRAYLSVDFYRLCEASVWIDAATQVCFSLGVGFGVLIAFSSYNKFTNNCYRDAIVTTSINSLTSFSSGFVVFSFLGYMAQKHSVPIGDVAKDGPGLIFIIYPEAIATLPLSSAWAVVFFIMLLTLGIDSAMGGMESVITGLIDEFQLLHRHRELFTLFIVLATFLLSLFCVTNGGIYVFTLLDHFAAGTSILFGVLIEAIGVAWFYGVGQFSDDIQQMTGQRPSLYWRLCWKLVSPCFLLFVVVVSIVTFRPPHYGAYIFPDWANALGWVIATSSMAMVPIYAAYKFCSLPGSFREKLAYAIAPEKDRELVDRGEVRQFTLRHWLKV
M1 agonist = activates the M1 muscarinic receptor. CHO-M1 cells, Fluo-4 calcium fluorescence, agonist mode; stronger effect = higher value. B-score at 10 µM. actives 3% (n = 64,000);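 active means fluorescence rise, raw or as B-score row- and column-corrected plate score, outside the 99.7% band of its plate's samples, either direction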
M1 antag = M1 muscarinic receptor (rat) antagonism; B-score at 10 µM; CHO-M1 cells, Fluo-4 calcium, ACh EC80 antagonist mode; stronger effect = lower value; AID 628; actives 3.4% (n = 64,000); P08482;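 active means calcium fluorescence response, raw or row-and-column corrected B-score, differing from the plate sample mean either way at a set confidence level, mostly lower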
Jurkat viability = reduces viability or proliferation of Jurkat cells; Jurkat E6.1 viability, ATP luminescence, 48 h; inhibition, % at 4 µM; actives 1.2% (n = 56,000);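 active means inhibition above the mean inhibition of all tested compounds plus 3 SD, cut at about 28% in these data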
Starred values were filed as active, the others as inactive; · = not tested or not shown.

SMILES	HEK293 NFkB inh	D1 allo mod	DAT uptake mod	M1 agonist	M1 antag	Jurkat viability
CCOc1ccc(N(CC(=O)Nc2ccccc2C)S(=O)(=O)c2c(C)noc2C)cc1	36	-0.28	0.09	-0.073	-0.1	91*
Cc1cc(COc2ccccc2OCCN2CCN(C)CC2)no1	·	-1.2	0.077	0.29	0.75	·
COc1ccc(C(=O)NC(=S)N2CCC(C)CC2)cc1	·	·	-7.9*	·	·	·
O=S1(=O)C=C(SCc2ccccc2)Nc2ccccc21	·	·	-0.029	·	·	·
CC(C)(C)c1cnnn1-c1ccc(C(=O)CCl)cc1	·	·	-0.57	·	·	·
Cc1nn(-c2ccccc2)c(C)c1/C=N/NC(=O)c1cc(C23CC4CC(CC(C4)C2)C3)[nH]n1	·	·	0.65	·	·	·
Cc1ccc(S(=O)(=O)Nc2cccc3ncccc23)s1	15	·	0.0042	0.52	-0.16	31*
CS(=O)(=O)N(CC(=O)Nc1cc(Cl)ccc1Cl)c1ccccc1Cl	·	·	0.26	·	·	·
Cc1nc(=O)c(-c2ccccc2)c(C)n1Cc1ccccc1	15	·	0.2	-0.064	0.75	7
O=C(c1ccc(Br)o1)N(Cc1ccccc1)c1ccccn1	·	·	-0.52	0.31	0.41	·
Cc1cccc(Cn2c(SCCN3CCCCC3)nc3c2c(=O)[nH]c(=O)n3C)c1	13	-0.25	-0.12	-0.036	-3.6*	-8
Cc1[nH]c2ccc(Br)cc2c(=O)c1CN1CCCCC1	6	-0.73	-0.065	-0.13	-0.11	0
COc1cccc(C(=O)/C=C/Nc2cc(C)ccc2O)c1	-1	-0.77	-0.76	-0.81	-0.67	64*
O=C(O)[C@@H]1CCCC[C@@H]1C(=O)N1CCc2ccccc2C1CN1C(=O)c2ccccc2C1=O (stereo partly drawn)	59*	·	0.0062	0.29	-0.017	2
O=S(=O)(NCc1ccc2c(c1)OCO2)c1cccc(S(=O)(=O)N2CCOCC2)c1	11	-0.19	-0.49	-0.68	-0.085	6
O=C(c1cc(-c2cccc(O)c2)on1)N1CCOCC1	18	-5*	-0.35	0.13	-0.71	4
Cc1noc(C)c1C(=O)OCC(=O)NC(c1ccccc1)c1ccccc1	·	·	-0.96	·	·	·
CCN1CCCC1CNC(=O)CS(=O)(=O)Cc1nc(-c2ccccc2C)oc1C (stereo not drawn)	10	-0.66	0.73	-1.6	-0.071	7
Cc1ccc(S(=O)(=O)n2nc(-c3ccco3)nc2SCc2ccccc2)cc1	-1	0.0023	-1.5	2.2*	-1.2	-1
COc1cccc(CNc2nc3nc(C)cc(C)n3n2)c1	-13	-0.35	-0.23	0.19	-0.19	8
C/C(Cl)=C/Cn1c(SCC(C)C)nc2c1c(=O)[nH]c(=O)n2C	14	14*	0.23	-0.38	-0.13	-1
O=C(Cn1cc2c(n1)CCCC2)NCCCN1CCN(c2ccccc2F)CC1	12	-3.1*	-1.2	-1.1	-1.4	0
CC(=O)c1c(C)[nH]c(C(=O)OCC(=O)N2CCc3ccccc32)c1C	·	·	-2.6*	·	·	·
C=CCCCCCCCCc1nc(=S)[nH][nH]1	·	·	0.039	·	·	·
Cc1ccc2cc3cc(C(=O)N(C)C4CCCCC4)oc3nc2c1	-25	-3.5*	·	3.1	-0.14	5
SMILES	HEK293 NFkB inh	D1 allo mod	DAT uptake mod	M1 agonist	M1 antag	Jurkat viability
Cc1ccc(CNc2ccc3c(c2)OCO3)cc1	11	-5*	0.066	2.1	0.03	9
COc1ccc(NC(=O)CC2C(=O)N(c3ccc(OC)cc3)C(=O)N2C(C)C)cc1 (stereo not drawn)	·	·	-0.11	·	·	·
CCn1c(C)nc2cc(-c3nc4n(n3)Cc3ccccc3-4)ccc21	93*	·	0.37	1	0.14	62*
Cn1c(SCCOc2ccccc2Cl)nnc1-c1cccs1	·	·	0.78	·	·	·
CC(C)OC(=O)c1c(N)sc2c1CCCC2	15	11*	·	0.54	1.7	5
CC(NC(=O)c1ccccc1NS(C)(=O)=O)c1ccccc1 (stereo not drawn)	4	1.5	-1.1	0	-0.38	-4
CCC1=C(OC(=O)N(CC)CC)N2C(=O)OC(=NCCOC)[C@]2(Cc2ccccc2)[C@H]2C1=CC[C@H]1C(=O)NC(=O)[C@H]12	·	·	-0.62	·	·	·
C/C(=N\NC(=O)CNc1ccccc1Cl)C(C)(C)C	·	·	-0.19	·	·	·
COc1ccccc1[C@@H]1C(c2cccc(Cl)c2)=NN(c2ccc(Br)cc2)[C@H]1C(=O)N1CCOC1=O	·	·	1.2	·	·	·
Cc1cccc(Cn2c(=O)c3c(nc4n3CCCN4Cc3ccccc3)n(C)c2=O)c1	22	0.63	3*	-0.46	-0.078	2
CCOc1ccc(NS(=O)(=O)c2ccc3[nH]cc(C(=O)N(CC)CC)c(=O)c3c2)cc1	6	-0.16	·	23*	-11*	-10
O=C(CCc1ccccc1)Nc1nnc(-c2cccs2)o1	2	-0.99	-0.36	0.092	-0.67	12
CN1CCN(Cc2cc(COCc3ccccc3)c3cccnc3c2O)CC1	30	0.4	0.49	-0.17	-1.2	36*
CC(C)(C)n1nnnc1CN1CCN(C2CCCC2)CC1	0	-0.13	-0.34	0.34	-0.76	4
C=CCn1c(SCc2cc(=O)n3ccsc3n2)nc2sc(C)c(C)c2c1=O	12	4*	-1.2	0.38	-0.049	5
CC(C)NC(=O)NC(=O)CSc1nnc(COc2ccccc2F)n1C(C)C1CC2CCC1C2 (stereo not drawn)	·	·	2.6*	·	·	·
Cc1cc(C)n2[nH]c(=O)c(N=Nc3cccc(Cl)c3)c2n1	·	·	1.3	·	·	·
Cc1ccc(S(=O)(=O)Nc2nc3ccccc3nc2N2CCN(c3ccccc3F)CC2)cc1	·	·	-0.76	·	·	·
COc1cccc(N2C(=O)C(CC(=O)Nc3ccccc3)N(C3CCCCC3)C2=O)c1 (stereo not drawn)	16	-7.4*	0.52	0.054	0.18	·
COc1ccccc1NC(=O)c1[nH]c(C)c(C(C)=O)c1C	4	-0.54	-1.4	0.049	1.1	-5
Oc1c(Cl)cc(Cl)cc1/C=N/c1nccs1	·	·	4.4*	·	·	·
CCOC(=O)C1=C(c2ccccc2)OC(N)=C(C#N)C1C1CCCCC1 (stereo not drawn)	·	·	-1.7*	·	·	·
CCOC(=O)CS(=O)(=O)c1nc(-c2ccc(F)cc2)cc(C(F)(F)F)n1	14	-0.11	0.21	4.4*	0.051	34*
COc1ccc(C(=O)Nc2ccc(C)cn2)c(OC)c1	32	-9.5*	-0.11	-0.073	0.64	·
CN(C)c1cccc(C(=O)OCc2cc(=O)oc3cc(O)ccc23)c1	·	·	0.025	·	·	·
CCOc1ccc(N(CC)S(=O)(=O)c2ccc3c(c2)oc(=O)n3C)cc1	15	0.86	1.3	-0.031	0.065	66*
COc1ccc(-c2nn(C)c3sc(C(=O)N4CCOCC4)cc23)cc1OC	23	1.1	-0.61	1	-0.71	6
COc1ccccc1OCC(=O)Nc1ccc(S(=O)(=O)Nc2nc(C)cc(C)n2)cc1	10	0.11	3.5*	0.0094	-0.82	0
